Measurements: ChEMBL document CHEMBL4393708, “Pyridinylimidazoles as dual glycogen synthase kinase 3β/p38α mitogen-activated protein kinase inhibitors” (Eur J Med Chem, 2019)

Assays:
[1] = molecular target: T1, Mitogen-activated protein kinase 14 (Homo sapiens, UniProt Q16539); experiment: Inhibition of p38alpha MAPK (unknown origin) using ATF-2 as substrate after 1 hr by ELISA
[2] = molecular target: Glycogen synthase kinase-3 beta (Homo sapiens, UniProt P49841); experiment: Competitive inhibition of human recombinant full length GSK3beta using YRRAAVPPSPSLSRHSSPHQ(pS)EDEEE as substrate preincubated with enzyme for 10 mins followed by substrate and 25 uM ATP addition measured after 60 mins by ADP-Glo luminescence assay
How it was run: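 Compounds in serial dilutions were preincubated with kinase for 10 min at rt. Substrate/ATP was then added and the reaction ran 60 min at rt. ADP-Glo reagent 60 min, detection reagent 30 min, then luminescence read (500 ms integration).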

[3] = molecular target: Glycogen synthase kinase-3 alpha (Homo sapiens, UniProt P49840); experiment: Inhibition of human recombinant full length GSK3alpha using YRRAAVPPSPSLSRHSSPHQ(pS)EDEEE as substrate preincubated with enzyme for 10 mins followed by substrate and 25 uM ATP addition measured after 60 mins by ADP-Glo luminescence assay
How it was run: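 Recombinant human GSK3α at 0.50 ng/µL, 25 µM ATP, 0.2 µg/µL substrate G50-58, serial compound dilutions. Kinase was preincubated with compound 10 min at rt, then run 60 min at rt after substrate/ATP addition. ADP-Glo reagent 60 min, detection reagent 30 min, luminescence read. Uninhibited-kinase and ATP/substrate-only controls were included.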

[4] = Drug uptake in RjOrl:Swiss CD-1 mouse brain at 10 mg/kg, iv administered as single dose measured after 2 hrs by LC-MS analysis; type: ADME, organism-based; details: read-out: Drug uptake
How it was run: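 Adult male RjOrl:Swiss CD-1 mice got one intravenous dose of 10 mg/kg. Plasma was sampled at 10, 30 and 120 min. After the last sample the mice were sacrificed and brains dissected. Blood and brain samples were prepared and analysed by LC-MS for parent and sulfoxide metabolite; brain levels reported as ng/g.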

[5] = tested on: Blood; experiment: Inhibition of LPS-induced TNFalpha production in human whole blood preincubated with compound for 15 mins followed by LPS addition measured after 2.5 hrs by ELISA; type: functional, tissue-based
[6] = molecular target: T1, Mitogen-activated protein kinase 14; experiment: Inhibition of human recombinant p38alpha MAPK upto 10000 nM using Ulight-CFFKNIVTPRTPPPSQGK-amide as substrate measured after 30 mins by LANCE assay relative to control
[7] = Metabolic stability in human liver microsomes assessed as parent compound remaining after 20 mins by LC-MS analysis relative to control; type: ADME, Microsome; details: read-out: Stability
[8] = Metabolic stability in human liver microsomes assessed as parent compound remaining after 60 mins by LC-MS analysis relative to control; type: ADME, Microsome; details: read-out: Stability
[9] = Metabolic stability in human liver microsomes assessed as parent compound remaining after 240 mins by LC-MS analysis relative to control; type: ADME, Microsome; details: read-out: Stability
[10] = Metabolic stability in human liver microsomes assessed as parent compound remaining after 120 mins by LC-MS analysis relative to control; type: ADME, Microsome; details: read-out: Stability
[11] = Metabolic stability in human liver microsomes assessed as parent compound remaining after 30 mins by LC-MS analysis relative to control; type: ADME, Microsome; details: read-out: Stability
[12] = Metabolic stability in human liver microsomes assessed as parent compound remaining after 10 mins by LC-MS analysis relative to control; type: ADME, Microsome; details: read-out: Stability
[13] = Metabolic stability in human liver microsomes assessed as parent compound remaining after 180 mins by LC-MS analysis relative to control; type: ADME, Microsome; details: read-out: Stability
[14] = species on record: Homo sapiens; experiment: Selectivity ratio, Ratio of IC50 for human recombinant full length GSK3beta to IC50 for p38alpha MAPK (unknown origin)
How it was run: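 GSK3β was measured by ADP-Glo using 0.58 ng/µL recombinant human enzyme, 25 µM ATP and 0.2 µg/µL substrate peptide G50-58. Kinase was preincubated with serial compound dilutions for 10 min at rt, then reacted for 60 min at rt, with luminescence read-out. p38α inhibition was measured by ELISA.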

Glycogen synthase kinase-3 beta, sequence (P49841 whole entry): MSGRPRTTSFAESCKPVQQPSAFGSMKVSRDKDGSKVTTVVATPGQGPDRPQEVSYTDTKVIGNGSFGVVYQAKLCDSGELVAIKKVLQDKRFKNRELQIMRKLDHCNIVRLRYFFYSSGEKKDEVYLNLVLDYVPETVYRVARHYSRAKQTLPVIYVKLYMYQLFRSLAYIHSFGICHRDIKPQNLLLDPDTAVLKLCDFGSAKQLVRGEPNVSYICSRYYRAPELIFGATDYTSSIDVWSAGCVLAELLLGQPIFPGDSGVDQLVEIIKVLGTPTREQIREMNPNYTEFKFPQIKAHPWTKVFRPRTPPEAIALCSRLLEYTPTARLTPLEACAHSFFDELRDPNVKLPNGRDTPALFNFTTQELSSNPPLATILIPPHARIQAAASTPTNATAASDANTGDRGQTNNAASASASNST
T1 sequence (Q16539 whole entry): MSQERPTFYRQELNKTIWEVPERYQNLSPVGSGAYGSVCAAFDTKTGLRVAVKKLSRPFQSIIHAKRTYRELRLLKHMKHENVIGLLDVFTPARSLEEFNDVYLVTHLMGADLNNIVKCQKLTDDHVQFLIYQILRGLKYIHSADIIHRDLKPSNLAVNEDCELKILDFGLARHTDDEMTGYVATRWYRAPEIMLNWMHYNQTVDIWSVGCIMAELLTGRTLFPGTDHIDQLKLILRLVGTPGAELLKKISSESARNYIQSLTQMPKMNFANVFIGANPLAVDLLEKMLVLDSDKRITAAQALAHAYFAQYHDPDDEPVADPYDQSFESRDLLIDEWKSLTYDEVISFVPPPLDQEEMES
Glycogen synthase kinase-3 alpha, sequence (P49840 whole entry): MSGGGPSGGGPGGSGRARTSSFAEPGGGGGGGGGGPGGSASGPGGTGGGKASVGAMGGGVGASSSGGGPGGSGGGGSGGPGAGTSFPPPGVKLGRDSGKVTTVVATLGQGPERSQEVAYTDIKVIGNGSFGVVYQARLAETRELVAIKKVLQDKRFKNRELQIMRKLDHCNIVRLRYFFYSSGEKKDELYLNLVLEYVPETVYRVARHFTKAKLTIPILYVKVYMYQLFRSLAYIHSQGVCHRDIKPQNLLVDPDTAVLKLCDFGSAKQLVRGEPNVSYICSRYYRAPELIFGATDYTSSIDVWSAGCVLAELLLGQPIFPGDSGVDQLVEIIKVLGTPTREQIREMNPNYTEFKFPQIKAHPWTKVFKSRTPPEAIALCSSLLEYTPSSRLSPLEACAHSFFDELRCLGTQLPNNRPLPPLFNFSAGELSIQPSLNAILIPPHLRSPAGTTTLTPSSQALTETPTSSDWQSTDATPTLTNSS

Row | Structure (SMILES) | IC50 [1] [nM] | IC50 [2] [nM] | also measured
1 | C[S+]([O-])c1nc(-c2ccc(F)cc2)c(-c2ccnc(NC(=O)C3CC3)c2)[nH]1 (centres undefined) | 44 | 236 | IC50 [3]: 1340 nM; concentration at 2 h [4]: 65.8 ng/g
2 | C[S+]([O-])c1ccc(-c2nc(-c3ccc(F)cc3)c(-c3ccncc3)[nH]2)cc1 (centres undefined) [SB-203580] |  |  | IC50 [5]: 3200 nM
3 | O=C(Nc1cc(-c2[nH]c(SCc3ccccc3)nc2-c2ccc(F)cc2)ccn1)C1CC1 | 41 | 229 | IC50 [3]: 853 nM
4 | Cc1ncc(-c2ccnc(NC(=O)C3CC3)c2)[nH]1 |  | 1680 | inhibition [6]: 1%
5 | O=C(Nc1cc(-c2[nH]c(SCc3ccccc3)nc2-c2ccc(F)cc2)ccn1)C1CCCC1 | 20 | 663 | 
6 | CSc1nc(-c2ccnc(NC(=O)C3CC3)c2)c(-c2ccc(F)cc2)n1C | 1600 | 1780 | 
7 | CSc1nc(-c2ccc(F)cc2)c(-c2ccnc(NC(=O)C3CCCO3)c2)[nH]1 (centres undefined) | 28 | 527 | 
8 | COc1cc(CCC(=O)Nc2cc(-c3[nH]c(SCc4ccccc4)nc3-c3ccc(F)cc3)ccn2)cc(OC)c1OC | 61 | 1150 | 
9 | Cc1nc(-c2ccc(F)cc2)c(-c2ccnc(NC(=O)C3CC3)c2)[nH]1 | 19 | 53 | 
10 | CSc1nc(-c2ccc(F)cc2)c(-c2ccnc(NC(=O)[C@@H]3C[C@H]3c3ccccc3)c2)[nH]1 (relative stereo) | 15 | 808 | 
11 | O=C(Nc1cc(-c2[nH]c(-c3ccco3)nc2-c2ccc(F)cc2)ccn1)C1CC1 | 18 | 156 | 
12 | CSc1nc(-c2ccc(F)cc2)c(-c2ccnc(NC(=O)C3CCCC3)c2)[nH]1 | 40 | 136 | 
13 | CSc1nc(-c2ccc(F)cc2)c(-c2ccnc(NC(=O)c3ccoc3)c2)[nH]1 | 22 | 3650 | 
14 | CSc1nc(-c2ccc(F)cc2)c(-c2ccnc(NC(=O)CCc3ccc(C(F)(F)F)cc3)c2)[nH]1 | 27 | 956 | 
15 | CSc1nc(-c2ccc(F)cc2)c(-c2ccnc(NC(=O)[C@H]3C[C@@H](Cl)C3)c2)[nH]1 | 18 | 170 | 
16 | CC(=O)Nc1cc(-c2[nH]c(SCc3ccccc3)nc2-c2ccc(F)cc2)ccn1 | 51 | 560 | 
17 | O=C(Nc1cc(-c2[nH]c(CCc3ccccc3)nc2-c2ccc(F)cc2)ccn1)C1CC1 | 20 | 133 | 
18 | CSc1nc(-c2ccc(F)cc2)c(-c2ccnc(NC(C)=O)c2)[nH]1 | 45 | 152 | 
19 | CSc1nc(-c2ccc(F)cc2)c(-c2ccnc(NC(=O)C3(C(F)(F)F)CC3)c2)[nH]1 | 184 | > 10000 | 

Row | Structure (SMILES) | IC50 [1] [nM] | IC50 [2] [nM] | also measured
20 | CSc1nc(-c2ccc(F)cc2)c(-c2ccnc(NC(=O)CC3CC3)c2)[nH]1 | 15 | 215 | 
21 | CSc1nc(-c2ccc(F)cc2)c(-c2ccnc(NC(=O)C3CCC3)c2)[nH]1 | 27 | 132 | 
22 | COc1cccc(CCC(=O)Nc2cc(-c3[nH]c(SC)nc3-c3ccc(F)cc3)ccn2)c1 | 36 | 471 | 
23 | CSc1nc(-c2ccc(F)cc2)c(-c2ccnc(NC(=O)C3CC3)c2)n1C | 222 | 638 | 
24 | CSc1nc(-c2ccc(F)cc2)c(-c2ccnc(NC(=O)C3CC(=O)C3)c2)[nH]1 | 20 | 183 | 
25 | CSc1nc(-c2ccc(F)cc2)c(-c2ccnc(NC(=O)CN3CCCC3=O)c2)[nH]1 | 23 | 126 | 
26 | CSc1nc(-c2ccc(F)cc2)c(-c2ccnc(NC(=O)[C@H]3C[C@H](Cl)C3)c2)[nH]1 | 38 | 395 | 
27 | O=C(Nc1cc(-c2[nH]c(Cc3ccccc3)nc2-c2ccc(F)cc2)ccn1)C1CC1 | 18 | 59 | remaining at 20 min [7]: 83.6%; remaining at 1 h [8]: 69.4%; IC50 [3]: 428 nM; remaining at 4 h [9]: 66.1%; remaining at 2 h [10]: 69.8%; remaining at 0.5 h [11]: 78.1%; remaining at 10 min [12]: 92.4%; remaining at 3 h [13]: 68.7%
28 | CSc1nc(-c2ccc(F)cc2)c(-c2ccnc(NC(=O)c3ccccn3)c2)[nH]1 | 42 | > 10000 | 
29 | O=C(Cc1ccc(F)cc1)Nc1cc(-c2[nH]c(SCc3ccccc3)nc2-c2ccc(F)cc2)ccn1 | 3 | 1500 | Ratio IC50 [14]: > 500; remaining at 4 h [9]: 66%
30 | COc1cc(CC(=O)Nc2cc(-c3[nH]c(SC)nc3-c3ccc(F)cc3)ccn2)cc(OC)c1OC | 13 | 510 | 
31 | COc1ccc(CCC(=O)Nc2cc(-c3[nH]c(SC)nc3-c3ccc(F)cc3)ccn2)cc1 | 55 | 542 | 
32 | CSc1nc(-c2ccc(F)cc2)c(-c2ccnc(NC(=O)C3CCC(=O)C3)c2)[nH]1 (centres undefined) | 21 | 73 | 
33 | C[S+]([O-])c1nc(-c2ccc(F)cc2)c(-c2ccnc(NC(=O)C3CCC3)c2)[nH]1 (centres undefined) | 29 | 428 | 
34 | O=C(Nc1cc(-c2[nH]c(-c3ccccc3)nc2-c2ccc(F)cc2)ccn1)C1CC1 | 27 | 570 | 
35 | O=C(Nc1cc(-c2[nH]cnc2-c2ccc(F)cc2)ccn1)C1CC1 | 19 | 64 | 
36 | COc1cc(CCC(=O)Nc2cc(-c3[nH]c(SC)nc3-c3ccc(F)cc3)ccn2)cc(OC)c1OC | 88 | 363 | IC50 [3]: 2050 nM
37 | CSc1nc(-c2ccc(F)cc2)c(-c2ccnc(NCC3CC3)c2)[nH]1 | 14 | > 10000 | 
38 | CSc1nc(-c2ccc(F)cc2)c(-c2ccnc(NC(=O)Cc3ccc(C(F)(F)F)cc3)c2)[nH]1 | 29 | 3240 | 
